# Results as given in publication PMC8277681 (Molecular imaging and biology, 2021).
# Molecular target: mGluR2 (Rattus norvegicus, UniProt P31421)
# Experiment: PET imaging of brain uptake and blocking in rats
# Assay type: in vivo, Sprague Dawley rats
# Conditions: blocker 4 mg/kg i.v. 10 min before [18F]8, 1–10 min time window
# Outline: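 Male Sprague Dawley rats (275–400 g) under isoflurane/nitrous oxide (1.0–1.5% isoflurane), tail vein catheterized. Dynamic 60-min PET started at i.v. injection of the 18F radioligand (20–41 MBq). Unlabeled blocker in saline with 10% ethanol and 10% Tween 20 was given 4 mg/kg i.v. 10 min before the radioligand. Percent change in regional brain uptake versus baseline scans was taken at 1–10 min.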
# mGluR2, sequence (P31421 19-872): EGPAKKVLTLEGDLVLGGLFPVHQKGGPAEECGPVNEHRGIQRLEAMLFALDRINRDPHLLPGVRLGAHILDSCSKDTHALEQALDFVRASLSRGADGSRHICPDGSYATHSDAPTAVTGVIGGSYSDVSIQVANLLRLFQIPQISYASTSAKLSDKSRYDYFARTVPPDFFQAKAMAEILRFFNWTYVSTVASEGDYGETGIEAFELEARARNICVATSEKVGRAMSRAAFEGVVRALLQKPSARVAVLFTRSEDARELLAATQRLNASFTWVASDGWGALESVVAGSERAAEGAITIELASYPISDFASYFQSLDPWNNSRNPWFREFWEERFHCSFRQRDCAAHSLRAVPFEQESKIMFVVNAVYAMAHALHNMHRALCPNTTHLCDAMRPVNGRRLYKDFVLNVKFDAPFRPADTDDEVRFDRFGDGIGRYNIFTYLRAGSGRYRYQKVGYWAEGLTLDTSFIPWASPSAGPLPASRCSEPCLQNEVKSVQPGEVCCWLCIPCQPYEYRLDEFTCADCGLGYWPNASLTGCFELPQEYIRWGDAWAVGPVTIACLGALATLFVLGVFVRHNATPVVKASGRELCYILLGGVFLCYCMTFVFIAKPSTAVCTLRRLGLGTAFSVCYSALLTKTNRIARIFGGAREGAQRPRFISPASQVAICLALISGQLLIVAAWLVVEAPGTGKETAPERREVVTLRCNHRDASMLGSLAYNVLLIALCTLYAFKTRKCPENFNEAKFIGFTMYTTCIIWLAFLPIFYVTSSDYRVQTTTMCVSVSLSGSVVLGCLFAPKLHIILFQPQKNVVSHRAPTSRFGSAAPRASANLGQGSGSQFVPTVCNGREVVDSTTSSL
structure (smiles),measurement,value
"Fc1ccc(N2CCN(Cc3ccn4c(CC5CC5)nnc4c3C(F)(F)F)CC2)c(F)c1 [compound 8, 8-trifluoromethyl-3-cyclopropylmethyl-7-[(4-(2,4-difluorophenyl)-1-piperazinyl)methyl]-1,2,4-triazolo[4,3-a]pyridine]",decrease of [18F]8 uptake in cerebellum (blocking effect),18.8%
